Reference: ChEMBL document CHEMBL1124033, “N-aryl 3-halogenated azetidin-2-ones and benzocarbacephems, inhibitors of beta-lactamases” (J Med Chem, 1988)
pKi: −log10 of the molar value.

Each compound was assayed against Beta-lactamase TEM (Escherichia coli, UniProt P62593) (assay: Inhibition constant (Ki) for TEM-1 beta-lactamase).
Outline: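 Partially purified plasmid pBR322-encoded TEM-1 β-lactamase; computerized microacidimetric assay at pH 7, 37 °C. Time-dependent inactivation was checked by monitoring activity after enzyme preincubation with inhibitor at 1 to 100 concentrations.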

Chain of Beta-lactamase TEM (P62593 whole entry): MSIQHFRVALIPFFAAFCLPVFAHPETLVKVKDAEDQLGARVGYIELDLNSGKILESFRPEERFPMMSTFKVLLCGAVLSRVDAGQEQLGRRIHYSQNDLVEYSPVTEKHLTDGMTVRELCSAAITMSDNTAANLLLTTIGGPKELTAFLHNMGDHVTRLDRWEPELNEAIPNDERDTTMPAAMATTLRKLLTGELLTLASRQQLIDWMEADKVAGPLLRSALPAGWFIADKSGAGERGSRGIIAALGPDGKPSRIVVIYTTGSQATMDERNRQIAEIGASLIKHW

SMILES	pKi
Cc1onc(-c2ccccc2Cl)c1C(=O)N[C@@H]1C(=O)N2[C@@H]1SC(C)(C)[C@@H]2C(=O)O [CLOXACILLIN]	4.89
Cc1ccc(C(=O)O)cc1N1CCC1=O	5.00
CC1(C)S[C@@H]2[C@H](NC(=O)Cc3ccccc3)C(=O)N2[C@H]1C(=O)O [PENICILLIN G]	4.70
O=C(O)c1ccc2c(c1)N1C(=O)CC1CC2 (stereo unspecified)	4.70
Cc1ccc(C(=O)O)cc1N1CC(Br)C1=O (stereo unspecified)	4.40
O=C(O)c1ccc2c(c1)N1C(=O)CC1CC2Cl (stereo unspecified)	4.30
Cc1ccc(C(=O)O)cc1N1CC(F)(F)C1=O	4.08
Cc1ccc(C(=O)O)cc1N1CC(F)C1=O (stereo unspecified)	4.70
O=C(O)c1ccc2c(c1)N1C(=O)CC1CC2F (stereo unspecified)	4.41
Cc1ccc(C(=O)O)cc1N1CC(Br)(Br)C1=O	3.80
Cc1ccc(C(=O)O)cc1N1CC(F)(Br)C1=O (stereo unspecified)	4.22
